According to ChEMBL document CHEMBL4020840, “Synthesis and Biological Evaluation of Selenium-Containing 4-Anilinoquinazoline Derivatives as Novel Antimitotic Agents” (J Med Chem, 2018):
Values belong to the compound of their own block, whether it stands above or below them. Calls of active or inactive are those of the source. No cut-off for these calls is given here.

Key:
A549/CDDP = assay: Growth inhibition of human A549/CDDP cells after 48 hrs by MTT assay; assay type: functional, cell-based
Method in brief: (§1)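 MTT assay: log-phase cells plated at 5 × 10³/well for 24 h, then exposed to a range of test concentrations for 48 h. MTT (5 mg/mL) added for 4 h, formazan dissolved in DMSO, absorbance read at 570 nm. IC50 is the concentration giving 50% growth inhibition, from dose-response curves; at least three independent experiments, mean ± SE.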

[1] = Growth inhibition of human HepG2/DOX cells after 48 hrs by MTT assay; assay type: functional, cell-based; method in brief: as §1
[2] = (§2) Inhibition of porcine brain tubulin polymerization measured every 60 secs for 90 mins by DAPI staining based fluorescence assay; design: species or system Sus scrofa
Method in brief: (§3)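 Purified tubulin was tested in a kit assay. Final buffer: 80 mM PIPES sesquisodium (pH 6.9), 2.0 mM MgCl₂, 0.5 mM EGTA, 1 mM GTP, 10.2% glycerol. Compound (0.1–10 μM) was prewarmed at 37 °C for 1 min before tubulin was added. DAPI reporter fluorescence (ex 340 / em 410 nm) was read every 60 s for 90 min. Area under the curve gave percent inhibition versus control and the IC50.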

HCT-116 = assay: Growth inhibition of human HCT116 cells after 48 hrs by MTT assay; assay type: functional, cell-based; settings: HCT-116, 48 h; method in brief: as §1
[3] = Selectivity index, ratio of IC50 for human BJ cells to IC50 for human A549 cells; assay type: functional
Method in brief: (§4)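 MTT assay in normal cells and A549: seeding at 5 × 10³ cells/well for 24 h, 48 h compound exposure, then 5 mg/mL MTT for 4 h, DMSO solubilisation and absorbance at 570 nm. IC50 values came from dose–response curves of at least three independent experiments. Selectivity ratio = IC50 in normal cells / IC50 in A549.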

HeLa = assay: Antiproliferative activity against human HeLa cells after 48 hrs by MTT assay; assay type: functional, cell-based; method in brief: as §1
A549 [4] = assay: Growth inhibition of human A549 cells after 48 hrs by MTT assay; assay type: functional, cell-based; settings: A549, 48 h
[5] = Selectivity index, ratio of IC50 for HLF to IC50 for human A549 cells; method in brief: as §4
LoVo = assay: Growth inhibition of human LoVo cells after 48 hrs by MTT assay; assay type: functional, cell-based; method in brief: as §1
MDA-MB-231 = assay: Growth inhibition of human MDA-MB-231 cells after 48 hrs by MTT assay; assay type: functional, cell-based; settings: MDA-MB-231, 48 h; method in brief: as §1
RKO = assay: Growth inhibition of human RKO cells after 48 hrs by MTT assay; assay type: functional, cell-based; method in brief: as §1
L02 = assay: Antiproliferative activity against human LO2 cells after 48 hrs by MTT assay; assay type: cell-based; settings: L02, 48 h; method in brief: as §1
[6] = Selectivity index, ratio of IC50 for human LO2 cells to IC50 for human A549 cells; assay type: functional; method in brief: as §4
[7] = Antiproliferative activity against HLF after 48 hrs by MTT assay; assay type: cell-based; settings: Homo sapiens; method in brief: as §1
MGC-803 = assay: Antiproliferative activity against human MGC803 cells after 48 hrs by MTT assay; assay type: functional, cell-based; settings: MGC-803, 48 h; method in brief: as §1
[8] = Resistance factor, ratio of IC50 for human A549/CDDP cells to IC50 for human A549 cells; assay type: functional
Method in brief: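 MTT assay: log-phase cells were seeded at 5 × 10³/well for 24 h, then exposed to a concentration series for 48 h. MTT (5 mg/mL) was added for 4 h, formazan was dissolved in DMSO, and A570 was read. IC50 values came from dose–response curves of at least three independent experiments. Resistance factor = IC50 in the resistant line / IC50 in the parental sensitive line.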

HepG2 = assay: Growth inhibition of human HepG2 cells after 48 hrs by MTT assay; assay type: functional, cell-based; settings: HepG2, 48 h; method in brief: as §1
BJ = assay: Antiproliferative activity against human BJ cells after 48 hrs by MTT assay; assay type: cell-based; method in brief: as §1
MCF7 = assay: Antiproliferative activity against human MCF7 cells after 48 hrs by MTT assay; assay type: functional, cell-based; settings: MCF7, 48 h; method in brief: as §1
A549 [9] = assay: Antitumor activity against human A549 cells xenografted in Balb/c mouse assessed as tumor growth inhibition at 2.5 mg/kg, ip treated once in 2 days for 10 days relative to control; assay type: functional; settings: read-out: TGI
Method in brief: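 Male BALB/c nude mice, 5 weeks old, 18−20 g. Right flank injected sc with 0.1 mL of 1 × 10⁷ cells/mL log-phase A549 in FBS-free DMEM. At ~100 mm³, randomised into groups of 5 and dosed ip every 2 days; vehicle controls got equal volume. Tumour volume (0.5 × length × width²) and body weight recorded every 2 days.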

Sus scrofa [10] = species: Sus scrofa; assay: as §2; method in brief: as §3
A549 [11] = assay: Cell cycle arrest in human A549 cells assessed as accumulation at G2/M phase up to 24 hrs by propidium iodide staining based flow cytometry; assay type: functional
Method in brief: (§5)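 A549 seeded in six-well plates at 3 × 10⁵ cells/well and treated for 12 or 24 h; vehicle 0.01% DMSO. Cells fixed overnight in ice-cold 70% ethanol, treated with RNase A at 37 °C for 30 min, then stained with PI at 4 °C for 30 min. About 10 000 events acquired by flow cytometry at 488 nm; three experiments.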

A549 [12] = assay: Antimigratory activity against human A549 cells assessed as suppression of wound healing at 4 nM after 24 hrs by phase contrast microscopic method; assay type: functional, cell-based
Method in brief: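 Scratch wound assay: A549 plated at 5 × 10⁴ cells/dish and grown 24 h before scraping with a 10 μL tip. Medium then swapped to serum-free DMEM containing compound (4 nM) for 24 h. After a PBS wash, wound images taken at 0 and 24 h; at least three independent experiments.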

Sus scrofa [13] = species: Sus scrofa; assay: Inhibition of porcine brain tubulin polymerization at 7.5 uM measured every 60 secs for 90 mins by DAPI staining based fluorescence assay relative to control; method in brief: as §3
A549 [14] = assay: Induction of apoptosis in human A549 cells assessed as upregulation of Bax level at 2 to 4 nM after 24 to 48 hrs by Western blot method; assay type: functional, cell-based
Method in brief: (§6)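 A549 seeded in 60 mm dishes at 5 × 10⁵ cells and treated for 24 or 48 h. Lysed in RIPA buffer on ice for 30 min and spun at 12 500g. Protein measured by BCA; 40 μg run on 8−12% SDS−PAGE and moved to nitrocellulose. Blocked in 5% milk, primary antibodies at 4 °C overnight, HRP secondary 2 h, ECL detection.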

A549 [15] = assay: Induction of apoptosis in human A549 cells assessed as downregulation of Bcl2 level at 2 to 4 nM after 24 to 48 hrs by Western blot method; assay type: functional, cell-based; method in brief: as §6
A549 [16] = assay: Induction of apoptosis in human A549 cells assessed as upregulation of Bad level at 2 to 4 nM after 24 to 48 hrs by Western blot method; assay type: functional, cell-based; method in brief: as §6
A549 [17] = assay: Cell cycle arrest in human A549 cells assessed as decrease in S phase at 4 nM up to 24 hrs by propidium iodide staining based flow cytometry; assay type: functional; method in brief: as §5
A549 [18] = assay: Cell cycle arrest in human A549 cells assessed as decrease in G1 phase at 4 nM up to 24 hrs by propidium iodide staining based flow cytometry; assay type: functional; method in brief: as §5

- IC50 (A549/CDDP): 9 nM
- IC50 [2]: 2740 nM
- IC50 (HCT-116): 4 nM
- IC50 (HeLa): 5 nM
- IC50 (A549 [4]): 3 nM
- IC50 (LoVo): 8 nM
- IC50 (MDA-MB-231): 8 nM
- IC50 (MGC-803): 8 nM
- IC50 (HepG2): 5 nM
- IC50 (MCF7): 11 nM
Structure (SMILES): COc1ccc(N(C)c2nc(C)nc3ccccc23)cc1 [VERUBULIN]
- IC50 [1]: 11 nM
- Ratio IC50 [3]: 7.5
- Ratio IC50 [5]: 9
- IC50 (RKO): 3 nM
- IC50 (L02): 13 nM
- Ratio IC50 [6]: 6.5
- IC50 [7]: 18 nM
- Ratio IC50 [8]: 3
- IC50 (BJ): 15 nM

Structure (SMILES): C[Se]c1ccc(N(C)c2nc(C)nc3ccccc23)cc1F [listing 1 of 2 here]
- inhibition in vivo at 2.5 mg/kg (A549 [9]): 77.2%

Structure (SMILES): C[Se]c1ccc(N(C)c2nc(C)nc3ccccc23)cc1F [listing 2 of 2 here]
- inhibition (Sus scrofa [10]): Dose-dependent effect
- Activity (A549 [11]): Dose-dependent effect
- Activity (A549 [12]): Active
- inhibition (Sus scrofa [13]): 90.5%

Structure (SMILES): C[Se]c1ccc(N(C)c2nc(C)nc3ccccc23)cc1
- inhibition in vivo at 2.5 mg/kg (A549 [9]): 75.7%

Structure (SMILES): Cc1nc(N(C)c2ccc([Se]C#N)cc2)c2ccccc2n1
- inhibition (Sus scrofa [10]): Dose-dependent effect
- Activity (A549 [14]): Active
- Activity (A549 [15]): Active
- Activity (A549 [11]): Dose-dependent effect
- Activity (A549 [12]): Active
- Activity (A549 [16]): Active
- Activity (A549 [17]): Active
- Activity (A549 [18]): Active
